MrgX1 ag = human MrgX1 receptor agonism, primary screen; Q96LB2; 310,000 tested, 0.44% active; B-score at 10 µM; MrgX1-HEK293 cells, Fluo-4 calcium fluorescence, agonist mode; stronger effect = higher value;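 active = calcium response B-score plate-corrected fluorescence ratio at least 3 library SD, with starting fluorescence B-score inside 5 SD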
Target sequence (Q96LB2 whole entry, looked up): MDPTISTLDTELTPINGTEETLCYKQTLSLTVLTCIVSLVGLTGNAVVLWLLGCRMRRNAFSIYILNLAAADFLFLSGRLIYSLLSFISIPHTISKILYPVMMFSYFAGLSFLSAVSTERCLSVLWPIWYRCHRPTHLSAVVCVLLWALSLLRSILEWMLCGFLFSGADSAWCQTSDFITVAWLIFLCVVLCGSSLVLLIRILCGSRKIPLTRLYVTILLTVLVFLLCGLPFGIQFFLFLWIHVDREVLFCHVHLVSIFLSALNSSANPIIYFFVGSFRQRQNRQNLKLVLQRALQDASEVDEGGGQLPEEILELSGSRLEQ
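Assay system: MrgX1-expressing HEK293 cells / Amount: fifteen thousand cells per well / Doses: test compound in the initial addition of three / Timing: cells plated overnight, dye loaded 0.5 h 37 °C, 0.5 h room temperature / Technique: kinetic calcium dye fluorescence, Fluo-4 NW / Control set: positive and negative controls per plate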
KCC2 mod = modulates chloride dependent transport by human KCC2; Q9H2X9; KCC2 cells, thallium flux FluoZin-2 fluorescence; B-score of Tl+ flux slope (higher = more flux/activation; lower = inhibition) at 10 µM; 190,000 tested, 2.2% active; AID 1456;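 active = thallium flux slope and its plate-corrected score both differing from the plate sample mean at a set confidence after two filtering rounds, in either direction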;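 also: slope of fluorescence scaled to starting intensity during 10 to 20 s after thallium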
RGS4 pot = RGS4 potentiation or activation; HEK293 M3R/inducible RGS4, carbachol calcium flux Fluo4; stronger effect = lower value; B-score at 10 µM; 310,000 tested, 0.92% active; AID 463111;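 active = B-score of the integrated calcium signal more than 4 SD below the library mean, with starting fluorescence not abnormally high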;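 also: negative B-score means reduced calcium response which marks RGS4 activation or potentiation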
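test system = HEK293 cells with stable M3R and inducible RGS4 | schedule = recording 10 s baseline at 1 Hz, 100 s post-agonist | technique = Fluo4-AM (2 µM) calcium-flux fluorescence, kinetic read | measure = Agonist-evoked peak-minus-minimum fluorescence over baseline, integrated ratio, B score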
MrgX1 antag = blocks BAM8-22 activation of human MrgX1 receptor | Q96LB2 | MRGX1-HEK293 calcium flux, Fluo-4, BAM8-22 antagonism; stronger effect = lower value | B-score at 10 µM | 310,000 tested, 1.3% active;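 active = calcium-response B-score plate-corrected more than 3 library SD below zero, starting fluorescence within 5 deviations, no agonist response on first addition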;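 also: peak minus trough fluorescence over baseline after final BAM8-22 challenge near maximal dose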
RGS4 block = human RGS4 inhibition. P49798. HEK293 M3R/RGS4 inducible, Fluo-4 calcium flux; stronger effect = higher value; triggered by carbachol at its EC20. B-score at 10 µM. 310,000 tested, 0.45% active. AID 463165;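 active = B-score, a plate-corrected calcium signal, over three deviations above library mean, with baseline fluorescence within five deviations of library mean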;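 also: RGS4 expression induced by doxycycline in cells with stable M3 receptor; B-score is computed from the integrated fluorescence ratio over baseline after carbachol; higher B-score means a larger calcium signal and so more RGS4 inhibition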
Target sequence (P49798 whole entry, looked up): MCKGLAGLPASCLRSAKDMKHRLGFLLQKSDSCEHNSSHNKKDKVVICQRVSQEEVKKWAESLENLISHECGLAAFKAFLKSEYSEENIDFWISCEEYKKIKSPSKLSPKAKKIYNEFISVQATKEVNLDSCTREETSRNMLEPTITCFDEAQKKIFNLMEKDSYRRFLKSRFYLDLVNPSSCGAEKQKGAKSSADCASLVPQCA
MrgX1 allo act = human MrgX1 positive allosteric modulation, primary screen | 310,000 tested, 0.63% active | MrgX1-HEK293, Fluo-4 calcium flux, FDSS; stronger effect = higher value | B-score at 10 µM;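 active = plate-corrected calcium response at least 3 library SD above typical, normal starting fluorescence, not activating the receptor alone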;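 also: compound read alongside a low EC10 to EC30 dose of BAM8-22 agonist; peak minus trough fluorescence over baseline measured at the second addition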
RGS4 activ val = RGS4 activation, validation assay; HEK293 M3R/RGS4 inducible, carbachol calcium flux Fluo4; AID 602282; shares compounds with RGS4 pot; inhibition, % at 10 µM; 1,100 tested, 89% active;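 active = inhibition above 3 SD of the buffer control wells, cut at about 41% in these data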;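 also: signal is the integrated peak-minus-minimum Fluo4 fluorescence over baseline ratio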
RGS4 act ctr = counter-screen for RGS4 activators: effect in non-induced cells; shares compounds with RGS4 pot; inhibition, % at 10 µM; AID 602283; HEK293 M3R non-induced RGS4, Fluo4 calcium flux; after carbachol challenge at its EC90; 1,100 tested, 82% active;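 active = inhibition exceeding 3 SD of buffer-only control wells, cut at about 26% in these data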;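 also: percent drop in integrated peak-minus-baseline over baseline Fluo4 ratio after carbachol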
* hit, by the source's call. Rows were chosen to be rich in hits. Some 4.7% of all compounds tested hit in one or more screens of this group.

Results for COc1cccc(N2C(=NC(=O)COc3ccccc3)SC3CS(=O)(=O)CC32)c1 (configuration not stated) ?
MrgX1 ag: inactive; RGS4 pot: inactive; MrgX1 antag: inactive; RGS4 block: inactive; MrgX1 allo act: inactive

Results for O=C(NCCN1CCOCC1)c1cc2ccccc2o1 ?
MrgX1 ag: inactive; KCC2 mod: -0.13; RGS4 pot: inactive; MrgX1 antag: inactive; RGS4 block: inactive; MrgX1 allo act: inactive

What do the screens show for `CCC1CCCCN1S(=O)(=O)c1ccc(C(=O)N(CCCN(C)C)c2nc3cc4c(cc3s2)OCO4)cc1` (configuration not stated)?
MrgX1 ag: inactive; RGS4 pot: inactive; MrgX1 antag: inactive; RGS4 block: inactive; MrgX1 allo act: inactive

What do the screens show for `Cc1nccn1CCc1n[nH]c(=S)n1Cc1ccccc1`?
MrgX1 ag: inactive; RGS4 pot: -9.5*; MrgX1 antag: inactive; RGS4 block: inactive; MrgX1 allo act: inactive; RGS4 activ val: 86*; RGS4 act ctr: 68*

Results for CN(Cc1ccccc1)S(=O)(=O)c1ccc(NS(=O)(=O)Cc2ccccc2)cc1 ?
MrgX1 ag: inactive; RGS4 pot: -8.8*; MrgX1 antag: inactive; RGS4 block: inactive; MrgX1 allo act: inactive; RGS4 activ val: 85*; RGS4 act ctr: 57*

Results for CCn1ncc(Br)c1C(=O)NC1CCCCCCC1 ?
MrgX1 ag: inactive; RGS4 pot: inactive; MrgX1 antag: inactive; RGS4 block: inactive; MrgX1 allo act: inactive

What do the screens show for `CCOC(=O)c1sc2nc(C)nc(NCc3ccc(Cl)cc3)c2c1C`?
MrgX1 ag: inactive; RGS4 pot: -7.8*; MrgX1 antag: inactive; RGS4 block: inactive; MrgX1 allo act: inactive; RGS4 activ val: 90*; RGS4 act ctr: 42*

How did COC(=O)c1ccccc1NC(=O)c1cn(-c2ccc(C)c(C)c2)c(=O)c2ccccc12 do in these assays?
MrgX1 ag: inactive; KCC2 mod: -1.2; RGS4 pot: -11*; MrgX1 antag: inactive; RGS4 block: inactive; MrgX1 allo act: inactive; RGS4 activ val: 76*; RGS4 act ctr: 84*

How did c1ccc(CSc2nc3ncncc3[nH]2)cc1 do in these assays?
MrgX1 ag: inactive; KCC2 mod: 0.15; RGS4 pot: inactive; MrgX1 antag: inactive; RGS4 block: inactive; MrgX1 allo act: inactive

What do the screens show for `Cc1ccccc1OCC(=O)NC(=S)Nc1ccccc1N1CCN(S(C)(=O)=O)CC1`?
MrgX1 ag: inactive; RGS4 pot: -9.1*; MrgX1 antag: inactive; RGS4 block: inactive; MrgX1 allo act: inactive; RGS4 activ val: 62*; RGS4 act ctr: 0

What do the screens show for `COc1ccc2cc3cc(C(=O)Nc4ccccc4N4CCN(C)CC4)oc3nc2c1`?
MrgX1 ag: inactive; RGS4 pot: -8.9*; MrgX1 antag: inactive; RGS4 block: inactive; MrgX1 allo act: inactive; RGS4 activ val: 40*; RGS4 act ctr: 0

What do the screens show for `Nc1ncc(-c2ccccc2)c(-c2ccc(O)cc2O)n1`?
MrgX1 ag: inactive; RGS4 pot: inactive; MrgX1 antag: inactive; RGS4 block: inactive; MrgX1 allo act: inactive

How did CCn1c(C)c(C)c2cc(C(=O)Nc3cccc(Cl)c3)ccc21 do in these assays?
MrgX1 ag: inactive; KCC2 mod: -0.003; RGS4 pot: -7.7*; MrgX1 antag: inactive; RGS4 block: inactive; MrgX1 allo act: inactive; RGS4 activ val: 61*; RGS4 act ctr: 0

Results for COc1ccc(S(=O)(=O)N2CCc3ccccc32)cc1[N+](=O)[O-] ?
MrgX1 ag: inactive; RGS4 pot: inactive; MrgX1 antag: inactive; RGS4 block: inactive; MrgX1 allo act: inactive

Results for COC(=O)N/N=C/c1ccc(OS(=O)(=O)c2ccc(C)cc2)c(OC)c1 ?
MrgX1 ag: inactive; KCC2 mod: -0.13; RGS4 pot: inactive; MrgX1 antag: inactive; RGS4 block: inactive; MrgX1 allo act: inactive

What do the screens show for `O=C(c1cccc(NS(=O)(=O)c2cccc(F)c2)c1)N1CCCC1`?
RGS4 pot: inactive; RGS4 block: inactive

What do the screens show for `O=C1CCCN1CCCNCC(=O)N1c2ccccc2Sc2ccccc21`?
MrgX1 ag: inactive; KCC2 mod: -0.14; RGS4 pot: -9.4*; MrgX1 antag: inactive; RGS4 block: inactive; MrgX1 allo act: inactive; RGS4 activ val: 85*; RGS4 act ctr: 55*

What do the screens show for `CN1/C(=C\C(=O)Nc2ccc(Cl)cc2)C(C)(C)c2ccccc21`?
MrgX1 ag: inactive; KCC2 mod: -0.53; RGS4 pot: -9.7*; MrgX1 antag: inactive; RGS4 block: inactive; MrgX1 allo act: inactive; RGS4 activ val: 92*; RGS4 act ctr: 95*

What do the screens show for `CCn1c(=NC(=O)c2cccc(N3C(=O)CCC3=O)c2)sc2c(C)ccc(OC)c21`?
MrgX1 ag: inactive; KCC2 mod: -0.77; RGS4 pot: -8.6*; MrgX1 antag: inactive; RGS4 block: inactive; MrgX1 allo act: inactive; RGS4 activ val: 68*; RGS4 act ctr: 30*

How did O=C(CSc1c2c(nc3ccc(Cl)cc13)CCCC2)NCCCN1CCOCC1 do in these assays?
MrgX1 ag: inactive; KCC2 mod: -0.92; RGS4 pot: -11*; MrgX1 antag: inactive; RGS4 block: inactive; MrgX1 allo act: inactive; RGS4 activ val: 92*; RGS4 act ctr: 91*

How did Cn1cc(CN2C[C@]3(C)C[C@H]2CC(C)(C)C3)c(-c2ccc3c(c2)OCCO3)n1 do in these assays?
MrgX1 ag: inactive; KCC2 mod: -0.055; RGS4 pot: -8.9*; MrgX1 antag: inactive; RGS4 block: inactive; MrgX1 allo act: inactive; RGS4 activ val: 88*; RGS4 act ctr: 47*

What do the screens show for `c1cc2c(cc1OCCNC1CCCC1)CCC2`?
MrgX1 ag: inactive; KCC2 mod: 0.55; RGS4 pot: inactive; MrgX1 antag: inactive; RGS4 block: inactive; MrgX1 allo act: inactive

What do the screens show for `Cc1[nH]nc2c1C(c1ccc(F)cc1)C1=C(CC(C)(C)CC1=O)N2` (configuration not stated)?
MrgX1 ag: inactive; KCC2 mod: 0.039; RGS4 pot: -9.7*; MrgX1 antag: inactive; RGS4 block: inactive; MrgX1 allo act: inactive; RGS4 activ val: 0; RGS4 act ctr: 0
